# An excerpt weighted towards active compounds, which were near 4% of everything screened.
# SIRT5 inh – inhibitors of human sirtuin-5 desuccinylase. Q9NXA8. Purified SirT5, succinyl-peptide AMC, trypsin-coupled fluorescence. inhibition, % at 15 µM. 330,000 compounds, 1.1% hits. AID 652115; in the data active = inhibition above about 15%
# FN deposition inh – fibronectin deposition inhibition; AH1F fibroblasts, Alexa488-fibronectin deposition fluorescence, overnight; inhibition, % at 12.6 µM; 350,000 compounds, 0.086% hits; AID 743247;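 active = mean inhibition across replicates of 30% or more, regardless of how many single replicates reach that level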
#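 Material: AH1F fibroblasts assembling fluorescent fibronectin matrix; amount: 10000 AH1F cells/well; medium: DMEM, 2% serum; reagent: Alexa488-fibronectin, 24 nM final in well; dosing: single compound dose, delivered by pin transfer; incubation: 1 h adhesion, overnight exposure; detection: fluorescence after three HBSS washes, excitation 485 nm, emission 525 nm; measure: fibronectin deposition inhibition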
# E-sel inducer – induces E-selectin expression in human endothelial cells; P16581; 260,000 compounds, 0.37% hits; AID 686992; activation, % at 7.58 µM; HUVEC E-selectin immunofluorescence imaging; normalized: neutral wells 0, TNF-alpha wells 100;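 active = mean E-selectin-positive cell signal at least 10% of the positive control, reached in at least 60% of replicates, without over 20% cell loss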
# Target sequence (P16581 whole entry, looked up): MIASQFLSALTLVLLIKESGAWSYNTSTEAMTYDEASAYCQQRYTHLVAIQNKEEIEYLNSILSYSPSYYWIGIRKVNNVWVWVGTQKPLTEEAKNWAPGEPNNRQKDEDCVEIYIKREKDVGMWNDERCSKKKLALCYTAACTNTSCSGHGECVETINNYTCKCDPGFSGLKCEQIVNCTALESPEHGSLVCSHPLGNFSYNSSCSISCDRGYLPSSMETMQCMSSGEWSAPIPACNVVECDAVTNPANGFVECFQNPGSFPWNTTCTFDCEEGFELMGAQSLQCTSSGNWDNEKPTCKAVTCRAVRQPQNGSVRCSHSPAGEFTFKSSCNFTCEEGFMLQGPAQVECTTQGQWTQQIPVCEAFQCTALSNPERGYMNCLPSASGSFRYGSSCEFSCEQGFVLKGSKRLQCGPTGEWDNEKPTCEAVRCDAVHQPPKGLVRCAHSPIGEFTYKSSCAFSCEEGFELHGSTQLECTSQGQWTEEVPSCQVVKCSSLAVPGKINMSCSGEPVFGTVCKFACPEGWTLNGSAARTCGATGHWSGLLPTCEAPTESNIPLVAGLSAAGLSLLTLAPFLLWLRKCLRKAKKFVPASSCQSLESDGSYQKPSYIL
#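 Read-out basis: % PE-positive cells; Test system: HUVEC primary endothelial cells; Technique: immunofluorescence imaging; Dosing: single-point compound dose.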
# FGF22 binding – shifts melting point of recombinant human FGF22; AID 651658; 340,000 compounds, 1.5% hits; recombinant FGF22 thermal shift, SYPRO orange fluorescence; percent of sucrose octasulfate shift, DMSO zero; activity (Tm shift, normalised), % at 9.99 µM;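 active = mean Tm shift, scaled 0 neutral to 100 positive control, at about 1.3% or above, every replicate too, limit read from the data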
# Statin myotox sup – protects C2C12 myotubes from simvastatin toxicity | 330,000 compounds, 0.78% hits | rescue of ATP level, % at 7.49 µM | ATP luminescence, 48 h; scaled: DMSO 0, geranylgeraniol control 100;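 active = mean ATP rescue above about 67%, or every replicate alone reaching that limit, limit read from the data, passing the limit was not always enough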;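 also: myotubes were challenged with 10 µM simvastatin during compound exposure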
# rRNA inh HTS – inhibitors of bacterial rRNA selective over humanized ribosomes. E. coli WT GFP vs humanized-ribosome RFP mutants, fluorescence, 24 h; active compounds read low; DMSO median 0, no signal -100. GFP signal change (wild-type ribosome), % (no concentration beside the values). 350,000 compounds, 1.6% hits;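 active = significant combined selectivity score with lowered wild-type GFP, culture density cut under 30%, mutant RFP and density less affected; inactive = any of these conditions unmet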
# Numbers stand for hits; 0 = inactive; - = no result shown.
SMILES,SIRT5 inh,FN deposition inh,E-sel inducer,FGF22 binding,Statin myotox sup,rRNA inh HTS
Nc1ccc2c3c(cccc13)-c1ccccc1-2,-,0,0,0,126,0
Cc1ccc(-c2[nH]c3cc(C(=O)NCCCn4ccnc4)ccc3c(=O)c2O)cc1,0,0,-,0,0,-21
Cc1ccc(Nc2ncnc3c2cnn3C)cc1,0,0,-,0,0,0
O=C(NCC[C@H]1CC[C@@H](NS(=O)(=O)c2ccc(Cl)cc2)[C@@H](CO)O1)Nc1ccc(F)cc1,0,0,0,-,-,0
COc1ccc(-c2ccc3[nH]c4c(c3c2)CCN2C[C@@H]([C@H](C)OC(=O)Nc3cc(Cl)cc(Cl)c3)[C@@H](N(C)C(=O)Nc3cc(Cl)cc(Cl)c3)C[C@@H]42)cc1,0,0,0,0,0,0
CCN(CC)CCN1C(=O)C(=O)/C(=C(/O)c2ccc(S(=O)(=O)N3CCOCC3)cc2)C1c1ccc(C)cc1 (configuration not stated),0,0,0,44,-,0
COc1ccc(NS(=O)(=O)c2cccc(C(=O)N/N=C/c3c(F)c(F)c(F)c(F)c3F)c2)cc1,0,0,-,0,0,0
C/C=C/c1ccc([C@H]2[C@@H](CN(C)C(=O)C3CC3)N(C(=O)CC)[C@H]2CO)cc1,-,0,0,-,0,0
O=C(NC[C@H]1CC[C@@H]2[C@@H](CN2S(=O)(=O)c2ccccc2[N+](=O)[O-])O1)C1CCCC1,0,-,-,-,-,-
Cc1nc(CN2CCCCC2)cc(=O)[nH]1,0,0,0,43.2,0,0
c1ccc(Nc2nc(-c3cccnc3)cs2)nc1,-,0,-,-,-,-
C=CC[C@@H](CC(=O)N[C@H](CO)Cc1ccccc1)C(=O)N[C@@H](COC(=O)[C@@H](CC=C)CC(=O)OC(C)(C)C)Cc1ccccc1,18,0,0,0,0,0
C[C@@H]1CN([C@H](C)CO)C(=O)c2cc(C#CC3CCCCC3)cnc2O[C@@H]1CN(C)S(=O)(=O)c1cccc(F)c1,0,0,0,0,0,0
Cc1nccn1-c1ccc(C(F)(F)F)cc1NC=O,-,-,-,-,0,-
O=C(N/N=C/c1cccnc1)c1ccccc1Cl,0,0,0,0,0,0
Cc1c(O)ccc2c(CN3CCN(Cc4ccccc4)CC3)cc(=O)oc12,0,0,0,0,0,0
Fc1ccc(-n2cc(CNCCc3cccnc3)c(-c3ccccc3Cl)n2)cc1,0,0,0,0,-,-40
Cc1oc(-c2cccc(Cl)c2)nc1CS(=O)(=O)CC(=O)NCc1ccco1,0,0,-,1.5,0,0
CN1C(=O)c2cc(NC(=O)c3cncs3)ccc2OC[C@H]2O[C@@H](CC(=O)NCC3CC3)CC[C@@H]21,-,0,-,-,-,0
Cc1ccc(NC(=S)NNC(=O)C2CC2c2ccc(C)cc2)cc1 (configuration not stated),-,0,0,-,0,-
O=C(/C=C/c1cccc2ccccc12)NCCC1=CCCCC1,-,-,-,-,82.1,-
CC(=O)n1cc(/C=N/NC(=O)c2cccc(O)c2)c2ccccc21,0,0,0,0,0,-23
CC(/C=N/Nc1ncc(C)c(=O)[nH]1)=C\c1ccccc1,-,0,-,-,-,-
C[C@@H]1CN(C)C(=O)Cc2cc(N(C)C)ccc2O[C@H]1CN(C)C(=O)OC(C)(C)C,-,0,-,-,-,0
Cc1nc(SCCOc2ccccc2)[nH]c(=O)c1Cc1ccccc1,0,0,0,43,-,0
SMILES,SIRT5 inh,FN deposition inh,E-sel inducer,FGF22 binding,Statin myotox sup,rRNA inh HTS
Cc1cc2c(N=O)c(NO)ccc2[nH]1,-,-,-,-,80.4,-
C[C@H]1CN(C)C(=O)c2cc(NS(C)(=O)=O)ccc2O[C@H]1CN(C)C,-,0,-,-,-,0
COc1ccc(NC(=O)Nc2ccc3c(c2)C(=O)N([C@@H](C)CO)C[C@H](C)[C@H](CN(C)C(=O)Nc2ccccc2)O3)cc1,0,-,-,0,0,0
CC1CCc2nc3ccc(S(=O)(=O)N4CCC(C(=O)NC5CCCC5)CC4)cc3c(C(=O)O)c2C1 (configuration not stated),0,0,93,0,-,0
COc1ccc(CCNC(=O)[C@H](C)NC(=O)N2CCn3c2nc2ccccc23)cc1OC,30,0,-,0,0,0
Cc1nc(Oc2ccccc2)c2ccccc2n1,-,0,0,-,-,-
CO[C@@H]1CN(C)C(=O)c2cc(NC(C)=O)ccc2OC[C@H](C)N(C(=O)c2ccccc2F)C[C@H]1C,0,0,0,0,0,0
COc1ccccc1-c1ccc2c(c1)O[C@H](CN(C)S(=O)(=O)c1ccc(F)cc1)[C@H](C)CN([C@H](C)CO)S2(=O)=O,26.0,-,0,0,0,0
Cc1cccc(C(=O)NC(C(=O)Nc2nc(-c3ccccn3)cs2)C(C)C)c1 (configuration not stated),0,0,0,0,-,-35
CC(C)NC(=O)N[C@H]1C=C[C@@H](CC(=O)NCCN2CCCC2)O[C@@H]1CO,0,0,0,0,0,0
Cc1ccccc1NC(=S)NC12CN3CN(CN(C3)C1)C2,0,0,-,44,-,0
O=C(Nc1cccc(NC(=O)c2ccco2)c1)c1cccc(Br)c1,-,0,0,43.2,0,0
O=C(Nc1cc(F)ccc1F)N1C[C@@H]2[C@H](c3ccccc31)[C@H](CO)N2Cc1ccncc1,22,-,0,0,0,-43
Cc1ccc2cccc(Oc3ncnc4sc(C)c(C)c34)c2n1,0,0,-,43.1,0,0
Cc1ccc([N+](=O)[O-])cc1S(=O)(=O)NCCc1c(C)[nH]c2c(C)cccc12,0,0,0,0,-,-20
CC(C)(C)N(Cc1ccccc1)C(=O)COC(=O)c1ccc(Br)o1,0,0,-,0,0,0
C=CCNC(=O)CNS(=O)(=O)c1ccc(F)cc1,18,-,-,0,0,-
COCCN=C1Sc2nc3c(C)cccc3cc2CN1Cc1ccco1,-,0,-,-,114,-
Cc1ccccc1S(=O)(=O)N1CC(=O)N2[C@H](C1)[C@H](c1ccc(C#Cc3ccccc3)cc1)[C@@H]2CO,0,-,0,-,-,0
CCOC(=O)Cc1n[nH]c(=O)c2ccccc12,0,0,-,0,0,0
C[C@@H]1CN([C@H](C)CO)C(=O)c2cccc(NC(=O)CCCCCC(=O)Nc3ccccc3N)c2O[C@@H]1CN(C)S(=O)(=O)c1cn(C)cn1,-,0,391.2,0,-,0
O=C(COc1cccc2ccccc12)NNC(=O)Nc1ccccc1,-,0,-,-,0,-32.8
CCOC(=O)Nc1ccc(C(=O)Oc2ccccc2)c(O)c1,0,-,-,0,0,-32.1
O=C(C[C@H]1CC[C@H]2[C@@H](COC[C@H](O)CN2C(=O)c2cnccn2)O1)NCc1ccc(F)cc1,0,0,0,0,0,0
O=C(Cc1ccncc1)NCC[C@@H]1CC[C@@H](NC(=O)C2CCCCC2)[C@@H](CO)O1,0,-,0,0,0,0
